# Reference: ChEMBL document CHEMBL2439948, “Discovery of DF-461, a Potent Squalene Synthase Inhibitor” (ACS Med Chem Lett, 2013)
# Active and inactive are the calls of the source. The rule behind the calls is not given here.
# Tests used:
# [1] = Lipophilicity, log D of the compound at pH 7.4; assay type: physicochemical; details: buffer
# Rattus norvegicus [2] = assay: Inhibition of cholesterol synthesis in Wistar rat at 3 mg/kg, po administered as single dose prior to [14C]mevalonolactone injection measured after 1 hr by liquid scintillation counting
# Squalene synthase = target: T1, Squalene synthase (Rattus norvegicus, UniProt Q02769); assay: Inhibition of rat hepatic microsomal squalene synthase using [3H]FPP as substrate after by scintillation spectrophotometry
# T1 sequence (Q02769 whole entry): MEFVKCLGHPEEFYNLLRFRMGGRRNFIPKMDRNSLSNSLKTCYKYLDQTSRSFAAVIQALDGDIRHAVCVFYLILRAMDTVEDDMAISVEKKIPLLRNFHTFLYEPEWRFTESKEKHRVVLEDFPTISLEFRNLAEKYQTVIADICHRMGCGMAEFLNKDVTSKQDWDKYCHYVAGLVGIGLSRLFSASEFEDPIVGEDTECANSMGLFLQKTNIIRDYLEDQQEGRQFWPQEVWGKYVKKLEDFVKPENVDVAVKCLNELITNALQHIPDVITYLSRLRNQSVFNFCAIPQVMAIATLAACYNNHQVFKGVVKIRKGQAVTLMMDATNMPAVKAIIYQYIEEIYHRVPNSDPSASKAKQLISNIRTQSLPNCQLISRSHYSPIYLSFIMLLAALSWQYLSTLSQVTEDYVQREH
# Hepatocyte = assay: Inhibition of cholesterol synthesis in rat hepatocytes assessed as formation of cholesterol using [14C]mevalonolactone as substrate after 1 hr by liquid scintillation counting; assay type: functional, cell-based
# marmosets [3] = assay: Reduction in total cholesterol level in marmosets at 30 mg/kg/day, po for 7 days; assay type: functional, Callitrichinae sp.; parameters: scale not given: the % may be the effect or the level left
# Summary of the method: (§1)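 Marmosets dosed orally at 30 mg/kg/day for 7 days. Plasma total, non-HDL and HDL cholesterol and triglyceride reported as mean percentage change from each animal's initial values (n = 7, 8). Significance was tested against initial values.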
# marmosets [4] = assay: Reduction in triglyceride level in marmosets at 30 mg/kg/day, po for 7 days; assay type: functional, Callitrichinae sp.; parameters: scale not given: the % may be the effect or the level left; summary of the method: as §1
# Rattus norvegicus [5] = assay: Inhibition of cholesterol synthesis in Wistar rat at 1 mg/kg, po administered as single dose prior to [14C]mevalonolactone injection measured after 4 hrs by liquid scintillation counting; assay type: functional
# Summary of the method: (§2)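 Rats given a single oral dose of 1 mg/kg; hepatic cholesterol synthesis inhibition (%) determined at 1, 4 and 7 h after dosing.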
# Rattus norvegicus [6] = assay: Inhibition of cholesterol synthesis in po dosed Wistar rat administered as single dose prior to [14C]mevalonolactone injection measured after 7 hrs by liquid scintillation counting; assay type: functional
# Rattus norvegicus [7] = assay: Inhibition of cholesterol synthesis in Wistar rat at 1 mg/kg, po administered as single dose prior to [14C]mevalonolactone injection measured after 1 hr by liquid scintillation counting; assay type: functional; summary of the method: as §2
# marmosets [8] = assay: Reduction in non-HDL cholesterol level in marmosets at 30 mg/kg/day, po for 7 days; assay type: functional, Callitrichinae sp.; parameters: scale not given: the % may be the effect or the level left; summary of the method: as §1
# Rattus norvegicus [9] = assay: Inhibition of cholesterol synthesis in Wistar rat at 3 mg/kg, po in presence of [14C]acetic acid; assay type: functional, organism-based; parameters: dose 3 mg/kg
# Summary of the method: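 Rats given a single 3 mg/kg oral dose; hepatic cholesterol synthesis inhibition expressed as % at 1 h post-dose.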
# Rattus norvegicus [10] = assay: Inhibition of cholesterol synthesis in Wistar rat at 1 mg/kg, po administered as single dose prior to [14C]mevalonolactone injection measured after 7 hrs by liquid scintillation counting; assay type: functional; summary of the method: as §2
# marmosets [11] = assay: Reduction in HDL cholesterol level in marmosets at 30 mg/kg/day, po for 7 days; assay type: functional, Callitrichinae sp.; parameters: scale not given: the % may be the effect or the level left; summary of the method: as §1
# Rattus norvegicus [12] = assay: Partition co-efficient, Kp in rats liver assessed per gram of tissue at 3 mg/kg, po administered as single dose measured at 1 hr
# Rattus norvegicus [13] = assay: Drug uptake in rats liver assessed per gram of tissue at 3 mg/kg, po administered as single dose measured at 1 hr
Structure (SMILES),logD [1],IC50 (Squalene synthase) [nM],Kp at 1 h (Rattus norvegicus [12]),concentration at 1 h (Rattus norvegicus [13]) [ng/g],inhibition in vivo at 3 mg/kg (Rattus norvegicus [2]) [%],IC50 (Hepatocyte) [nM],Activity (marmosets [3]) [%],Activity (marmosets [4]) [%],inhibition in vivo at 1 mg/kg (Rattus norvegicus [5]) [%],ED50 (Rattus norvegicus [6]) [mg/kg],inhibition in vivo at 1 mg/kg (Rattus norvegicus [7]) [%],Activity (marmosets [8]) [%],inhibition (Rattus norvegicus [9]),inhibition in vivo at 1 mg/kg (Rattus norvegicus [10]) [%],Activity (marmosets [11]) [%]
COc1cccc([C@H]2O[C@H](CCn3cc(C(=O)O)cn3)c3nnc(C(F)(F)F)n3-c3ccc(Cl)cc32)c1OC (relative stereo),0.83,3.2,,,71,130,,,,,,,,,
CC(C)c1c(C(=O)Nc2ccccc2)c(-c2ccccc2)c(-c2ccc(F)cc2)n1CC[C@@H](O)C[C@@H](O)CC(=O)O,,,,,,,,,,,,,Active,,
COc1cccc([C@H]2O[C@H](CC(=O)N3CCC(CC(=O)O)CC3)C(=O)N(CC(C)(C)COC(C)=O)c3ccc(Cl)cc32)c1OC [LAPAQUISTAT ACETATE],,,,,,,17,25,,3.8,,19,,,10
COc1cccc([C@H]2O[C@H](CCn3cc(C(=O)O)cn3)c3nnc(C)n3-c3ccc(Cl)cc32)c1OC (relative stereo),-0.4,36,,,30,290,,,,,,,,,
COc1cccc([C@H]2O[C@H](CCn3cc(C(=O)O)cn3)c3nnc(CF)n3-c3ccc(Cl)cc32)c1OC (relative stereo),,6,,,48,77,,,,,,,,,
CCc1c(OC)cccc1[C@H]1O[C@H](CC(=O)O)c2nnc(C(F)(F)F)n2-c2ccc(Cl)cc21,,0.36,,,,18,,,57,,76,,,21,

# Further compounds by falling IC50 (Squalene synthase), results first:
logD [1],IC50 (Squalene synthase) [nM],Kp at 1 h (Rattus norvegicus [12]),concentration at 1 h (Rattus norvegicus [13]) [ng/g],Structure (SMILES),inhibition in vivo at 3 mg/kg (Rattus norvegicus [2]) [%],IC50 (Hepatocyte) [nM],Activity (marmosets [3]) [%],Activity (marmosets [4]) [%],inhibition in vivo at 1 mg/kg (Rattus norvegicus [5]) [%],ED50 (Rattus norvegicus [6]) [mg/kg],inhibition in vivo at 1 mg/kg (Rattus norvegicus [7]) [%],Activity (marmosets [8]) [%],inhibition (Rattus norvegicus [9]),inhibition in vivo at 1 mg/kg (Rattus norvegicus [10]) [%],Activity (marmosets [11]) [%]
0.37,11,,,COc1cccc([C@H]2O[C@H](CCn3cc(C(=O)O)cn3)c3nnc(C(C)C)n3-c3ccc(Cl)cc32)c1OC (relative stereo),15,91,,,,,,,,,
,1.6,66,1040,COc1cccc([C@H]2O[C@H](CC(=O)O)c3nnc(C(F)(F)F)n3-c3ccc(Cl)cc32)c1OC,,38,29,29,78,,88,44,,45,3
,1.1,,,COc1cccc([C@H]2O[C@H](CC(=O)O)c3nnc(C(F)(F)F)n3-c3ccc(Cl)cc32)c1Cl,,19,39,24,77,0.11,93,53,Active,55,16
,0.85,,,COc1cccc([C@H]2O[C@H](CC(=O)O)c3nnc(C(F)(F)F)n3-c3ccc(Cl)cc32)c1C,,46,32,34,69,,87,42,,45,8
,0.7,,,COc1cccc([C@H]2O[C@H](CC(=O)O)c3nnc(C(F)(F)F)n3-c3ccc(Cl)cc32)c1OC(F)(F)F,,28,,,67,,77,,,48,
